Drawing on ChEMBL document CHEMBL1138238, “Synthesis and evaluation of 3-aryloxymethyl-1,2-dimethylindole-4,7-diones as mechanism-based inhibitors of NAD(P)H:quinone oxidoreductase 1 (NQO1) activity” (J Med Chem, 2007), this text covers IC50 and inhibition for 39 compounds.

In test [1] the test system is MIA PaCa-2. As to the kind of experiment: Cytotoxicity against human MIA PaCa2 cells after 72 hrs by MTT assay. Conditions: MIA PaCa-2, 72 h. Type of test: functional, cell-based. For orientation: Formazan colour is commonly taken as a measure of viable cells.
The test system of test [2] is MIA PaCa-2. Kind of test: Cytotoxicity against human MIA PaCa2 cells after 4 hrs by MTT assay. Conditions: MIA PaCa-2, 4 h. Type of test: functional, cell-based.
Test [3] addresses NAD(P)H dehydrogenase [quinone] 1 (Homo sapiens) (UniProt P15559). As to the kind of experiment: Inhibition of human recombinant NQO1 expressed in MIA PaCa2 cells at 10 to 100 nM after 1 hrs. The class given is cell-based. The settings on record: MIA PaCa-2. The gist of the method:
(§1)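 MIA PaCa-2 cells (1×10^6, plated the day before) exposed to indolequinone (1 nM–10 μM) in complete medium for 1 h. Cells then washed in PBS, scraped into 50 mM K phosphate pH 7.4 with 250 mM sucrose and 5 μM FAD, and sonicated on ice. NQO1 activity in sonicates measured as 0.2 mM NADH-dependent reduction of 40 μM DCPIP, read at 600 nm for 1 min at 32 °C.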

The target is the same in test [4]. As to the kind of experiment: Inhibition of human recombinant NQO1 expressed in MIA PaCa2 cells at 5000 to 10000 nM after 1 hrs. The class given is cell-based. The settings on record: MIA PaCa-2. The essentials: as §1
Test [5] shares this target. Kind of test: Inhibition of human recombinant NQO1 expressed in MIA PaCa2 cells at <10 nM after 1 hrs. Type of test: cell-based. Conditions: MIA PaCa-2. The essentials: as §1

Some results are limits rather than exact numbers.

NAD(P)H dehydrogenase [quinone] 1 (Homo sapiens), sequence (P15559 whole entry): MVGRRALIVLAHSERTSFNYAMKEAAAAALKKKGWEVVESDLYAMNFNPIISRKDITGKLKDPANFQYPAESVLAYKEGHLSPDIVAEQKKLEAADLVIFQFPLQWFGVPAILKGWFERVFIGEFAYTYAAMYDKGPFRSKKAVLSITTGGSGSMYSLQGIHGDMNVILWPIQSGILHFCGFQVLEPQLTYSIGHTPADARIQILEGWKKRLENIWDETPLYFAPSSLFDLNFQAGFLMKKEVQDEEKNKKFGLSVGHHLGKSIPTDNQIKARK

A word on the IC50: it is the point on the concentration scale where inhibition reaches its midpoint. Lower therefore signals higher potency. For the compound `Oc1ccc(C(F)(F)F)cc1`, the IC50 in the test with MIA PaCa-2 [1] worked out at 32900 nM; with MIA PaCa-2 [2], 13100 nM.

In the case of `Oc1ccncc1`, the IC50 with MIA PaCa-2 [1] stood at 17800 nM; with MIA PaCa-2 [2], 43200 nM.

As for `COC1=CC(=O)c2c(COc3ccccc3)c(C)n(C)c2C1=O`, the IC50 is 409 nM with MIA PaCa-2 [1] and 4560 nM in the test on MIA PaCa-2 [2].

As a reminder, the inhibition is the percentage by which the read-out fell short of the control. On to `COC1=CC(=O)c2c(c(COc3cccc([N+](=O)[O-])c3)c(C)n2C)C1=O`, for which the results for the IC50 in the test with MIA PaCa-2 [1] and in the test on MIA PaCa-2 [2] were 258 nM and 352 nM, respectively. For the same compound, in test [3], the inhibition was above 90%.

For `COC1=CC(=O)c2c(COc3ccc(F)cc3F)c(C)n(C)c2C1=O`, the IC50 was 75 nM with MIA PaCa-2 [1] and 255 nM with MIA PaCa-2 [2]. Moreover, the inhibition in test [3] is above 90%.

For the compound `COC1=CC(=O)c2c(COc3cccc([N+](=O)[O-])c3)c(C)n(C)c2C1=O`, the IC50 is 257 nM in the test on MIA PaCa-2 [1] and 351 nM with MIA PaCa-2 [2]. Further, the inhibition in test [3] was above 90%.

As to `COC1=CC(=O)c2c(c(COc3c(F)cc(F)cc3F)c(C)n2C)C1=O`, the IC50 in the test with MIA PaCa-2 [1] is 86 nM; in the test on MIA PaCa-2 [2] it was 427 nM.

With `COC1=CC(=O)c2c(c(COc3ccccc3)c(C)n2C)C1=O`, the IC50 in the test with MIA PaCa-2 [1] stood at 962 nM; in the test with MIA PaCa-2 [2] it was 1380 nM.

With `Oc1cccnc1`, the IC50 with MIA PaCa-2 [1] is 73100 nM; in the test with MIA PaCa-2 [2], 56500 nM.

Regarding `COC1=CC(=O)c2c(c(COc3ccc([N+](=O)[O-])cc3)c(C)n2C)C1=O`, the IC50 was 508 nM in the test on MIA PaCa-2 [1] and 629 nM in the test on MIA PaCa-2 [2]. Moreover, the inhibition in test [3] is above 90%.

Consider `COC1=CC(=O)c2c(c(COc3ccncc3)c(C)n2C)C1=O`, for which the IC50 came out at 2170 nM in the test on MIA PaCa-2 [1] and 2010 nM in the test on MIA PaCa-2 [2].

Turning to `O=[N+]([O-])c1ccccc1O` [NITROPHENOLATE], the IC50 with MIA PaCa-2 [1] was 16400 nM; in the test on MIA PaCa-2 [2], 6080 nM.

Turning to `O=[N+]([O-])c1ccc(O)c(F)c1`, the IC50 with MIA PaCa-2 [1] amounted to 19200 nM; in the test on MIA PaCa-2 [2] it was 14300 nM.

On to `COC1=CC(=O)c2c(COc3c(F)cc(F)cc3F)c(C)n(C)c2C1=O`, for which the figures for the IC50 in the test on MIA PaCa-2 [1] and with MIA PaCa-2 [2] were 212 nM and 452 nM, respectively. For the same compound, in test [3], the inhibition was above 90%.

`COC1=CC(=O)c2c(COc3ccc(N)cc3)c(C)n(C)c2C1=O`: the IC50 in the test with MIA PaCa-2 [1] was determined as 160 nM; in the test on MIA PaCa-2 [2] it was 504 nM.

With `Oc1ccc(F)cc1F`, the results for the IC50 with MIA PaCa-2 [1] and in the test with MIA PaCa-2 [2] were 20800 nM and 14800 nM, respectively.

For `COC1=CC(=O)c2c(c(C(C)Oc3ccc([N+](=O)[O-])cc3)c(C)n2C)C1=O` (stereo not given), the IC50 was 1700 nM in the test with MIA PaCa-2 [1] and 1830 nM in the test on MIA PaCa-2 [2].

Take `COC1=CC(=O)c2c(COc3ccc([N+](=O)[O-])cc3)c(C)n(C)c2C1=O`: the concentration for half-maximal inhibition (IC50) in the test on MIA PaCa-2 [1] was 355 nM; with MIA PaCa-2 [2], 638 nM. In addition, in test [3], the inhibition is above 90%.

In the case of `O=[N+]([O-])c1cccc(O)c1` [3-NITRO-PHENOL], the IC50 in the test on MIA PaCa-2 [1] is 13900 nM; in the test with MIA PaCa-2 [2], 7130 nM.

For the compound `Oc1ccc(F)cc1`, the values for the IC50 with MIA PaCa-2 [1] and in the test with MIA PaCa-2 [2] were 13200 nM and 12400 nM, respectively.

`COC1=CC(=O)c2c(c(COc3ccc([N+](=O)[O-])cc3F)c(C)n2C)C1=O`: the IC50 was found to be 3560 nM in the test on MIA PaCa-2 [1] and 4650 nM in the test with MIA PaCa-2 [2].

Regarding `COC1=CC(=O)c2c(COc3ccncc3)c(C)n(C)c2C1=O`, the values for the IC50 in the test with MIA PaCa-2 [1] and in the test on MIA PaCa-2 [2] were 3270 nM and 2560 nM, respectively. Further, the inhibition in test [3] is above 90%.

Consider `Nc1ccc(O)cc1` [4-AMINOPHENOL], for which the half-inhibitory concentration (IC50) in the test with MIA PaCa-2 [1] is 42200 nM; with MIA PaCa-2 [2], 42000 nM.

Regarding `COC1=CC(=O)c2c(c(COc3ccccc3[N+](=O)[O-])c(C)n2C)C1=O`, the IC50 came to 104 nM with MIA PaCa-2 [1] and 345 nM with MIA PaCa-2 [2].

With `COC1=CC(=O)c2c(COc3ccc(F)cc3)c(C)n(C)c2C1=O`, the IC50 is 493 nM in the test on MIA PaCa-2 [1] and 905 nM in the test with MIA PaCa-2 [2]. Besides, the inhibition in test [4] was above 90%.

For the compound `COC1=CC(=O)c2c(COc3ccccn3)c(C)n(C)c2C1=O`, the figures for the 50% inhibitory concentration (IC50) with MIA PaCa-2 [1] and with MIA PaCa-2 [2] were 2390 nM and 9580 nM, respectively. For the same compound, the inhibition in test [3] is above 90%.

Take `O=[N+]([O-])c1ccc(O)c([N+](=O)[O-])c1` [2,4-DINITROPHENOL]: the IC50 in the test with MIA PaCa-2 [1] was determined as 22100 nM; in the test on MIA PaCa-2 [2], 15900 nM.

With `COC1=CC(=O)c2c(COc3ccc([N+](=O)[O-])cc3F)c(C)n(C)c2C1=O`, the IC50 in the test with MIA PaCa-2 [1] was 417 nM; with MIA PaCa-2 [2], 529 nM. Moreover, the inhibition in test [3] is above 90%.

In the case of `COC1=CC(=O)c2c(c(COc3cccnc3)c(C)n2C)C1=O`, the IC50 in the test on MIA PaCa-2 [1] turned out to be 562 nM; with MIA PaCa-2 [2] it was 904 nM. Further, the inhibition in test [3] was above 90%.

`COC1=CC(=O)c2c(COc3ccccc3[N+](=O)[O-])c(C)n(C)c2C1=O`: the IC50 in the test with MIA PaCa-2 [1] was 178 nM; in the test on MIA PaCa-2 [2] it was 363 nM. In test [3], the inhibition was above 90%.

Consider `COC1=CC(=O)c2c(COc3cccnc3)c(C)n(C)c2C1=O`, for which the IC50 in the test on MIA PaCa-2 [1] came to 1820 nM; with MIA PaCa-2 [2], 2480 nM.

Regarding `N#Cc1ccc(O)cc1` [4-CYANOPHENOL], the IC50 with MIA PaCa-2 [1] was 73300 nM; with MIA PaCa-2 [2], 56800 nM.

Regarding `Oc1ccccc1` [PHENOL], the values for the IC50 in the test on MIA PaCa-2 [1] and in the test on MIA PaCa-2 [2] were 16000 nM and 16500 nM, respectively.

As to `COC1=CC(=O)c2c(COc3ccc(C#N)cc3)c(C)n(C)c2C1=O`, the IC50 with MIA PaCa-2 [1] was 192 nM; in the test on MIA PaCa-2 [2] it was 463 nM.

As for `O=[N+]([O-])c1ccc(O)cc1` [P-NITROPHENOL], the IC50 was 13000 nM with MIA PaCa-2 [1] and 11000 nM in the test on MIA PaCa-2 [2].

In the case of `Oc1c(F)cc(F)cc1F`, the results for the IC50 in the test on MIA PaCa-2 [1] and with MIA PaCa-2 [2] were 38100 nM and 36400 nM, respectively.

`COC1=CC(=O)c2c(COc3ccc(C(F)(F)F)cc3)c(C)n(C)c2C1=O`: the IC50 was found to be 311 nM in the test on MIA PaCa-2 [1] and 496 nM with MIA PaCa-2 [2]. Further, the inhibition in test [4] is above 90%.

As to `COC1=CC(=O)c2c(c(COc3ccccn3)c(C)n2C)C1=O`, the inhibition in test [5] was above 90%.

`Oc1ccccn1`: the results for the IC50 in the test with MIA PaCa-2 [1] and in the test with MIA PaCa-2 [2] were 68800 nM and 68100 nM, respectively.
